Laboratory results as given in ChEMBL document CHEMBL4715770, “Inhibition of Low Molecular Weight Protein Tyrosine Phosphatase by an Induced-Fit Mechanism” (J Med Chem, 2016).

Tests used:
[1] = target: T1, Tyrosine-protein phosphatase non-receptor type 7 (Homo sapiens, UniProt P35236); assay: Inhibition of His-tagged HePTP (unknown origin) expressed in Escherichia coli BL21 cells using para-nitrophenyl phosphate as substrate incubated for 5 to 10 mins by microplate reader based spectrophotometric analysis
T1 sequence (P35236 whole entry): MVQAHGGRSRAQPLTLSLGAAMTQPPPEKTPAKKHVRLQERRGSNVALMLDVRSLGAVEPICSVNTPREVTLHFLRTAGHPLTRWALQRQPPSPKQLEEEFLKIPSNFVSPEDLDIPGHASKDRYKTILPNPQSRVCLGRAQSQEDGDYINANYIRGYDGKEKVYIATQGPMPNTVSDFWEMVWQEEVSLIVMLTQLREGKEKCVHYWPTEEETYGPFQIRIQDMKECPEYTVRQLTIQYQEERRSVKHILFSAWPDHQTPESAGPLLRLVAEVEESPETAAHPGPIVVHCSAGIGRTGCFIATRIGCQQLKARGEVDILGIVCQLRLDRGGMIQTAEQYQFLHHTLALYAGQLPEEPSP

[2] = Inhibition of His-tagged PTP-H1 (unknown origin) expressed in Escherichia coli BL21 cells using para-nitrophenyl phosphate as substrate incubated for 5 to 10 mins by microplate reader based spectrophotometric analysis; design: species or system Homo sapiens
Outline: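 Enzyme at 5-20 nM was added to substrate plus a range of inhibitor concentrations and run 5-10 min at room temperature. Quenched with 5N NaOH and p-nitrophenol read at 405 nm (ε 18,000 M-1cm-1), with a no-enzyme background correction. IC50 from curve fitting.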

[3] = target: T2, Receptor-type tyrosine-protein phosphatase C (Homo sapiens, UniProt P08575); assay: Inhibition of His-tagged CD45 (unknown origin) expressed in Escherichia coli BL21 cells using para-nitrophenyl phosphate as substrate incubated for 5 to 10 mins by microplate reader based spectrophotometric analysis
T2 sequence (P08575 whole entry): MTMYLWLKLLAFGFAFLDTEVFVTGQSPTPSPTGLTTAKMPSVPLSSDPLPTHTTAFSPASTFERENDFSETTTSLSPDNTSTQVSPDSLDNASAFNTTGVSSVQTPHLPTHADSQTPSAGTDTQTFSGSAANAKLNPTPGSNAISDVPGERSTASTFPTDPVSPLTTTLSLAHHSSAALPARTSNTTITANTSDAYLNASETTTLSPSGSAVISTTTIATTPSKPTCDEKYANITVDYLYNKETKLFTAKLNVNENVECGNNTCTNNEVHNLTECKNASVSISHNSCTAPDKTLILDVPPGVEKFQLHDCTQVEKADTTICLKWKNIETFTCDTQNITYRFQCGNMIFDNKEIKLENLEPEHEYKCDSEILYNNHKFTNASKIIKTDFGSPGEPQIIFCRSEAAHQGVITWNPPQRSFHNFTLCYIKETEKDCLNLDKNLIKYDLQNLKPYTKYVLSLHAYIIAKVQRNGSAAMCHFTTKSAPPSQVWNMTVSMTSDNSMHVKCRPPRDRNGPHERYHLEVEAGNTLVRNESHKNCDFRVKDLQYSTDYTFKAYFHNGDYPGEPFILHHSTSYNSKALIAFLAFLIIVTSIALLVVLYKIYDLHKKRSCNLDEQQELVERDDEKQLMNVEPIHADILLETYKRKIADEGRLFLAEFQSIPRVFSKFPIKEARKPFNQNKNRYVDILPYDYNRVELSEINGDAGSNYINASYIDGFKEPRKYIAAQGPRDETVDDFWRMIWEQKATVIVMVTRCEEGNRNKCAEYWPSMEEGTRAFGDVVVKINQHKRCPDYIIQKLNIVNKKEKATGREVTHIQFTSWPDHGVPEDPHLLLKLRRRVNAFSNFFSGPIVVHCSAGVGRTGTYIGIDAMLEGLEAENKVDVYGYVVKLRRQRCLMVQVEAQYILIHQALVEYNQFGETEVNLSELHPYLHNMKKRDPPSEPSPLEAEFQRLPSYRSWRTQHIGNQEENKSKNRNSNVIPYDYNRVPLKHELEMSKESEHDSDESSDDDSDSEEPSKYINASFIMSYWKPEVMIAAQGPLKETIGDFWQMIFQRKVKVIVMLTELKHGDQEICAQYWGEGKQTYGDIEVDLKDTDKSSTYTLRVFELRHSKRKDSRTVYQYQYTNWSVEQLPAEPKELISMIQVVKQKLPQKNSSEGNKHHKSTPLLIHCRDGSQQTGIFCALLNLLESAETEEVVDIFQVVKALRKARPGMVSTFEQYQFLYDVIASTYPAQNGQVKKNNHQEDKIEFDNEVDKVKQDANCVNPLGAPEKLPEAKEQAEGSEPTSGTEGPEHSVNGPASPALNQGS

[4] = target: T3, Dual specificity protein phosphatase CDC14A (Homo sapiens, UniProt Q9UNH5); assay: Inhibition of His-tagged CDC14A (unknown origin) expressed in Escherichia coli BL21 cells using para-nitrophenyl phosphate as substrate incubated for 5 to 10 mins by microplate reader based spectrophotometric analysis
T3 sequence (Q9UNH5 whole entry): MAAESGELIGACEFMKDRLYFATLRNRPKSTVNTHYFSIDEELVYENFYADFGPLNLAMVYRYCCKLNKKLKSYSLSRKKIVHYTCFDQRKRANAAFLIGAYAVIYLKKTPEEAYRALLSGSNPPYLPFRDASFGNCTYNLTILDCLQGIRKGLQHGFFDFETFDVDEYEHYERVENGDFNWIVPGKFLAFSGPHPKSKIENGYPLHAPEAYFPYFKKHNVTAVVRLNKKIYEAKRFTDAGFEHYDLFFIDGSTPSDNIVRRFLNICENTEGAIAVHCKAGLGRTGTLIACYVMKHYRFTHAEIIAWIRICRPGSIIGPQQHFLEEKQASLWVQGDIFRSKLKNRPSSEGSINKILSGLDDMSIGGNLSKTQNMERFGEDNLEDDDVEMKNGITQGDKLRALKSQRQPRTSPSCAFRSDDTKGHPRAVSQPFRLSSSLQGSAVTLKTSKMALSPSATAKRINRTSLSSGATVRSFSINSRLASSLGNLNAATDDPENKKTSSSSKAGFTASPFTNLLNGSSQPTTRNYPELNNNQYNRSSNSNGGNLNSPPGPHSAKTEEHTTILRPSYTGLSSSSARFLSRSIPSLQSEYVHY

[5] = target: T4, RNA polymerase II subunit A C-terminal domain phosphatase SSU72 (Homo sapiens, UniProt Q9NP77); assay: Inhibition of His-tagged SSu72 (unknown origin) expressed in Escherichia coli BL21 cells using para-nitrophenyl phosphate as substrate incubated for 5 to 10 mins by microplate reader based spectrophotometric analysis
T4 sequence (Q9NP77 whole entry): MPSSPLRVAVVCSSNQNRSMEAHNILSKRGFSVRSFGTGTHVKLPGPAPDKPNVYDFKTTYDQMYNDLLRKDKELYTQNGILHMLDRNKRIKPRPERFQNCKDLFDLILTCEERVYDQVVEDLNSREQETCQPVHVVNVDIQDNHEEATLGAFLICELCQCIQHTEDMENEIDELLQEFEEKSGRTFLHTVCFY

[6] = target: Dual specificity protein phosphatase 3 (Homo sapiens, UniProt P51452); assay: Inhibition of His-tagged VHR (unknown origin) expressed in Escherichia coli BL21 cells using para-nitrophenyl phosphate as substrate incubated for 5 to 10 mins by microplate reader based spectrophotometric analysis
Sequence of Dual specificity protein phosphatase 3 (P51452 whole entry): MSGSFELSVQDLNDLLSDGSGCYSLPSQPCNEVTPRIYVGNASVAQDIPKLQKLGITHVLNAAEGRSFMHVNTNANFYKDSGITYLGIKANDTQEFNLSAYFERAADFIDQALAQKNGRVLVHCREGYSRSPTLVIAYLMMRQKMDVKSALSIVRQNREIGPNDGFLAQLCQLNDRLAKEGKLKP

| SMILES | IC50 [1] | IC50 [2] | IC50 [3] | IC50 [4] | IC50 [5] | IC50 [6] |
| --- | --- | --- | --- | --- | --- | --- |
| O=C(Nc1ccc(OCc2ccccc2)c(Cl)c1)C(c1ccccc1)S(=O)(=O)O (stereo not drawn) | > 200 µM | > 200 µM | > 200 µM | > 200 µM | – | – |
| O=C(Nc1nc2ccc([N+](=O)[O-])cc2s1)C(c1ccccc1)S(=O)(=O)O (stereo not drawn) | > 100 µM | > 100 µM | > 100 µM | > 100 µM | > 100 µM | > 100 µM |
| O=C(Nc1cc(C(F)(F)F)cc(C(F)(F)F)c1)C(c1ccccc1)S(=O)(=O)O (stereo not drawn) | 94 µM | > 200 µM | > 200 µM | > 200 µM | 83 µM | > 200 µM |
| O=C(Nc1ccc(-n2ccnc2)cc1)C(c1ccccc1)S(=O)(=O)O (stereo not drawn) | > 100 µM | > 100 µM | > 100 µM | > 100 µM | > 100 µM | > 100 µM |
| Cc1c(Br)cc(NC(=O)C(c2ccccc2)S(=O)(=O)O)cc1Br (stereo not drawn) | > 200 µM | > 200 µM | > 200 µM | > 200 µM | > 200 µM | > 200 µM |
